Data from ChEMBL document CHEMBL4130602, “Rearranged Phloroglucinol-Monoterpenoid Adducts from Callistemon rigidus” (J Nat Prod, 2018).

These compounds were tested on RAW264.7 (assay: Antiinflammatory activity in mouse RAW264.7 cells assessed as inhibition of LPS-induced nitric oxide production pretreated for 1 hr followed by LPS stimulation measured after 24 hrs by griess assay).
Assay type: functional, cell-based
In short: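 Compound added 1 h before lipopolysaccharide, then 24 h incubation. Culture supernatant mixed with Griess reagent, 10 min at room temperature; absorbance read at 550 nm, nitrite quantified from NaNO2 standard curve. Run in triplicate.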

Row | IC50 [µM] | SMILES
1 | > 50 | COc1cc(O)c(C(=O)CC(C)C)c2c1[C@@H]1C[C@H](C(C)C)C=C[C@]1(C)O2
2 | > 50 | COc1cc(O)c(C(=O)C(C)C)c2c1[C@H]1C[C@H](C(C)C)[C@H]3O[C@H]3[C@@]1(C)O2
3 | > 50 | CC[C@H](C)C(=O)c1c(O)cc(OC)c2c1O[C@]1(C)C=C[C@@H](C(C)C)C[C@H]21
4 | > 50 | COc1cc(O)c(C(=O)C(C)C)c2c1[C@H]1C[C@H](C(C)C)C=C[C@@]1(C)O2
5 | > 50 | COc1cc(O)c(C(=O)CC(C)C)c2c1[C@H]1C[C@H](C(C)C)C=C[C@@]1(C)O2
6 | 17.7 | COc1cc(O)c(C(=O)C(C)C)c2c1[C@H]1C[C@H](C(C)C)[C@@H](C=O)[C@@]1(C)O2

Further lines, the compound ahead of its results:

Row | SMILES | IC50 [µM]
7 | CC[C@H](C)C(=O)c1c(O)cc(OC)c2c1O[C@@]1(C)[C@@H]2C[C@H](C(C)C)[C@H]1C=O | 15.3
8 | CC[C@H](C)C(=O)c1c(O)cc(OC)c2c1O[C@@]1(C)[C@@H]2C[C@H](C(C)C)[C@H]2O[C@H]21 | > 50
9 | COc1cc(O)c(C(=O)C(C)C)c2c1[C@@H]1[C@@H](C(C)C)CC=C(C)[C@@H]1O2 | > 50
10 | COc1ccc2c(c1)c(CC(=O)O)c(C)n2C(=O)c1ccc(Cl)cc1 [INDOMETHACIN] | 21.1
